Inhibition and Activity data for 13 compounds are collected here from ChEMBL document CHEMBL1146361, “Studies on acyclic pyrimidines as inhibitors of mycobacteria” (Bioorg Med Chem, 2007).

The source made the active and inactive calls. No cut-off for these calls is given here.

The test system of assay [1] is Mycobacterium tuberculosis. Nature of the assay: Antimycobacterial activity against Mycobacterium tuberculosis H37Ra by MABA. The assay is classed as functional. Also on record: concentration or dose not given beside the values. The gist of the method: (§1)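 Compounds in DMSO (100× highest final concentration), diluted in 7H9GC; tested at 100, 50, 10 and 1 µg/mL in triplicate, three experiments. Frozen inoculum diluted in 7H9GC. Read visually and spectrophotometrically. […], mean given. Visual MIC = lowest concentration preventing blue-to-pink change.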

The next assay has as its system Mycobacterium avium. Put plainly: Antimycobacterial activity against Mycobacterium avium ATCC 25291. Type of assay: functional. More on the design: concentration or dose not given beside the values. The gist of the method: as §1
The subject of another assay is Staphylococcus aureus. Nature of the assay: Antibacterial activity against Staphylococcus aureus up to 100 ug/ml after 16 to 20 hrs by broth microdilution method. Type of assay: functional, organism-based.
The subject of assay [2] is Staphylococcus epidermidis. Nature of the assay: Antibacterial activity against Staphylococcus epidermidis up to 100 ug/ml after 16 to 20 hrs by broth microdilution method. The assay is classed as functional, organism-based.
The next assay concerns Enterococcus faecalis. Nature of the assay: Antibacterial activity against Enterococcus faecalis up to 100 ug/ml after 16 to 20 hrs by broth microdilution method. Type of assay: functional, organism-based.
A further assay has as its system Bacillus subtilis. Put plainly: Antibacterial activity against Bacillus subtilis up to 100 ug/ml after 16 to 20 hrs by broth microdilution method. Type of assay: functional, organism-based.
A further assay deals with Streptococcus pneumoniae. Nature of the assay: Antibacterial activity against Streptococcus pneumoniae up to 100 ug/ml after 16 to 20 hrs by broth microdilution method. The assay is classed as functional, organism-based.
The next assay concerns Salmonella typhimurium. Put plainly: Antibacterial activity against Salmonella Typhimurium up to 100 ug/ml after 16 to 20 hrs by broth microdilution method. The assay is classed as functional, organism-based. Particulars: Salmonella enterica subsp. enterica serovar Typhimurium.
A further assay relates to Escherichia coli. Put plainly: Antibacterial activity against Escherichia coli up to 100 ug/ml after 16 to 20 hrs by broth microdilution method. Type of assay: functional, organism-based.
The next assay relates to Proteus vulgaris. Nature of the assay: Antibacterial activity against Proteus vulgaris up to 100 ug/ml after 16 to 20 hrs by broth microdilution method. Type of assay: functional, organism-based.
A further assay concerns Pseudomonas aeruginosa. Put plainly: Antibacterial activity against Pseudomonas aeruginosa up to 100 ug/ml after 16 to 20 hrs by broth microdilution method. The assay is classed as functional, organism-based.

Regarding `C=C(N=[N+]=[N-])c1cn(COC(CO)CO)c(=O)[nH]c1=O`, the Inhibition (in assay [1]; in the assay on Mycobacterium avium) was 0% throughout. Also, the outcome (in the assay with Staphylococcus aureus; in assay [2]; in the assay on Enterococcus faecalis; in the assay with Bacillus subtilis; in the assay with Streptococcus pneumoniae; in the assay with Salmonella typhimurium) was inactive. The result in the assay on Escherichia coli, in the assay on Proteus vulgaris and with Pseudomonas aeruginosa was inactive.
As to `CCc1cn(COCCO)c(=O)[nH]c1=O`, the Inhibition (in assay [1]; with Mycobacterium avium) was 0% each time. Besides, the result (in the assay with Staphylococcus aureus; in assay [2]; in the assay with Enterococcus faecalis; in the assay on Bacillus subtilis; in the assay with Streptococcus pneumoniae; in the assay with Salmonella typhimurium) was inactive. Besides, the result with Escherichia coli, in the assay with Proteus vulgaris and in the assay with Pseudomonas aeruginosa was inactive.
With `O=c1[nH]c(=O)n(COCCO)cc1[N+](=O)[O-]`, the Inhibition (in assay [1]; with Mycobacterium avium) was 0% each time. Further, the outcome (in the assay with Staphylococcus aureus; in assay [2]; in the assay on Enterococcus faecalis; with Bacillus subtilis; with Streptococcus pneumoniae; in the assay with Salmonella typhimurium) was inactive. The result with Escherichia coli, in the assay with Proteus vulgaris and with Pseudomonas aeruginosa was inactive.
As for `C=Cc1cn(COC(CO)CO)c(=O)[nH]c1=O`, the Inhibition (in [1]; with Mycobacterium avium) was 0% in each case. For the same compound, the outcome (in the assay with Staphylococcus aureus; in [2]; in the assay on Enterococcus faecalis; in the assay with Bacillus subtilis; in the assay with Streptococcus pneumoniae; in the assay on Salmonella typhimurium) was inactive. Also, the outcome in the assay with Escherichia coli, in the assay with Proteus vulgaris and with Pseudomonas aeruginosa was inactive.
With `Cc1cn(COCCO)c(=O)[nH]c1=O`, the Inhibition (in assay [1]; with Mycobacterium avium) was 0% each time. Besides, the result (in the assay on Staphylococcus aureus; in [2]; in the assay on Enterococcus faecalis; in the assay with Bacillus subtilis; in the assay with Streptococcus pneumoniae; in the assay on Salmonella typhimurium) was inactive. The result with Escherichia coli, with Proteus vulgaris and in the assay with Pseudomonas aeruginosa was inactive.
With `O=c1ccn(COCCO)c(=O)[nH]1`, the Inhibition (in assay [1]; in the assay with Mycobacterium avium) was 0% in each case. Also, the outcome (with Staphylococcus aureus; in assay [2]; in the assay on Enterococcus faecalis; with Bacillus subtilis; with Streptococcus pneumoniae; with Salmonella typhimurium) was inactive. The outcome with Escherichia coli, with Proteus vulgaris and in the assay on Pseudomonas aeruginosa was inactive.
Turning to `O=c1[nH]c(=O)n(COCCO)cc1Cl`, the Inhibition (in assay [1]; with Mycobacterium avium) was 0% each time. The result (in the assay on Staphylococcus aureus; in assay [2]; in the assay with Enterococcus faecalis; in the assay on Bacillus subtilis; in the assay on Streptococcus pneumoniae; in the assay with Salmonella typhimurium) was inactive. The outcome in the assay on Escherichia coli, with Proteus vulgaris and in the assay on Pseudomonas aeruginosa was inactive.
Consider `[N-]=[N+]=NC(CI)c1cn(COC(CO)CO)c(=O)[nH]c1=O` (stereo not drawn), for which the Inhibition (in [1]; with Mycobacterium avium) was 0% throughout. In addition, the result (in the assay on Staphylococcus aureus; in [2]; in the assay on Enterococcus faecalis; with Bacillus subtilis; in the assay with Streptococcus pneumoniae; with Salmonella typhimurium) was inactive. Moreover, the outcome in the assay on Escherichia coli, in the assay on Proteus vulgaris and in the assay with Pseudomonas aeruginosa was inactive.
`CCCCCC#Cc1cn(COCCO)c(=O)[nH]c1=O`: the Inhibition (in [1]; in the assay with Mycobacterium avium) was 0% each time. In addition, the outcome (in the assay with Staphylococcus aureus; in [2]; in the assay with Enterococcus faecalis; in the assay with Bacillus subtilis; with Streptococcus pneumoniae; in the assay on Salmonella typhimurium) was inactive. Also, the outcome in the assay with Escherichia coli, with Proteus vulgaris and with Pseudomonas aeruginosa was inactive.
As to `[N-]=[N+]=NC(CCl)c1cn(COC(CO)CO)c(=O)[nH]c1=O` (stereo not drawn), the Inhibition (in assay [1]; with Mycobacterium avium) was 0% throughout. Besides, the outcome (in the assay with Staphylococcus aureus; in [2]; with Enterococcus faecalis; in the assay with Bacillus subtilis; in the assay on Streptococcus pneumoniae; in the assay with Salmonella typhimurium) was inactive. In addition, the outcome in the assay with Escherichia coli, in the assay on Proteus vulgaris and in the assay with Pseudomonas aeruginosa was inactive.
Turning to `O=c1[nH]c(=O)n(COC(CO)CO)cc1I` [IODACYCLUR], the Inhibition (in assay [1]; with Mycobacterium avium) was 0% in each case. Moreover, the outcome (in the assay on Staphylococcus aureus; in assay [2]; in the assay on Enterococcus faecalis; in the assay with Bacillus subtilis; in the assay on Streptococcus pneumoniae; in the assay with Salmonella typhimurium) was inactive. For the same compound, the outcome in the assay with Escherichia coli, in the assay on Proteus vulgaris and in the assay with Pseudomonas aeruginosa was inactive.
As to `O=c1[nH]c(=O)n(COCCO)cc1F`, the Inhibition (in assay [1]; in the assay with Mycobacterium avium) was 0% in each case. Moreover, the outcome (in the assay on Staphylococcus aureus; in assay [2]; in the assay with Enterococcus faecalis; in the assay with Bacillus subtilis; in the assay with Streptococcus pneumoniae; with Salmonella typhimurium) was inactive. In addition, the result with Escherichia coli, in the assay on Proteus vulgaris and with Pseudomonas aeruginosa was inactive.
On to `O=c1[nH]c(=O)n(COCCO)cc1I`, for which the Inhibition (in [1]; in the assay with Mycobacterium avium) was 0% throughout. In addition, the outcome (in the assay with Staphylococcus aureus; in assay [2]; in the assay with Enterococcus faecalis; with Bacillus subtilis; in the assay on Streptococcus pneumoniae; with Salmonella typhimurium) was inactive. Also, the outcome in the assay on Escherichia coli, in the assay with Proteus vulgaris and in the assay on Pseudomonas aeruginosa was inactive.
